According to ChEMBL document CHEMBL2375346, “Lanostane triterpenoids from the mushroom Naematoloma fasciculare” (J Nat Prod, 2013):
Activity calls are given as the source filed them. The calls are words filed in the database; no cut-off is given here.

How the values were obtained:
SK-MEL-2 = assay: Cytotoxicity against human SK-MEL-2 cells assessed as growth inhibition by SRB assay; format: functional, cell-based
In short: (§1)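 Human cancer lines supplied by NCI. Cytotoxicity was measured by sulforhodamine B (SRB) assay at KRICT, with doxorubicin as positive control. IC50 reported.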

SK-OV-3 = assay: Cytotoxicity against human SKOV3 cells assessed as growth inhibition by SRB assay; format: functional, cell-based; in short: as §1
BV-2 [1] = assay: Cytotoxicity against mouse BV2 cells assessed as cell viability by MTT assay; format: cell-based
In short: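 Viability of BV-2 microglia was measured by MTT assay in parallel with the LPS-stimulated NO experiment: 3 × 10^4 cells/well, 30 min compound pretreatment, then 100 ng/mL LPS for 24 h.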

A549 = assay: Cytotoxicity against human A549 cells assessed as growth inhibition by SRB assay; format: functional, cell-based; in short: as §1
HCT-15 = assay: Cytotoxicity against human HCT15 cells assessed as growth inhibition by SRB assay; format: functional, cell-based; in short: as §1
BV-2 [2] = assay: Antiinflammatory activity in mouse BV2 cells assessed as inhibition of LPS-induced nitrite production incubated for 30 mins prior to LPS challenge measured after 24 hrs by Griess assay; format: functional, cell-based
In short: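 BV-2 murine microglia seeded at 3 × 10^4 cells/well, grown 24 h, then pretreated with compound for 30 min before 100 ng/mL LPS stimulation for a further 24 h. Nitrite in the medium was read by Griess reaction (1% sulfanilamide, 0.1% N-1-naphthylethylenediamine dihydrochloride in 5% phosphoric acid), with absorbance at 540 nm after 10 min against a sodium nitrite standard. L-NMMA was the positive control. IC50 reported.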

| Structure (SMILES) | IC50 (SK-MEL-2) | IC50 (SK-OV-3) | Activity (BV-2 [1]) | IC50 (A549) | IC50 (HCT-15) | Activity (BV-2 [2]) | IC50 (BV-2 [2]) |
| --- | --- | --- | --- | --- | --- | --- | --- |
| CC(C)(O)[C@H](O)CC[C@@H](CO)[C@H]1CC[C@@]2(C)C3=CC[C@H]4C(C)(C)[C@@H](O)[C@H](O)C[C@]4(C)C3=C[C@H](O)[C@]12C | 4.54 µM | 3.29 µM | Toxic | 4.47 µM | 7.71 µM | inactive |  |
| CC(C)(O)[C@H](O)CC[C@@H](CO)[C@H]1CC[C@@]2(C)C3=C(C[C@H](O)[C@]12C)[C@@]1(C)C[C@@H](O)[C@H](OC(=O)C[C@@](C)(O)CC(=O)O)C(C)(C)[C@@H]1CC3 | > 30 µM | > 30 µM | Non-toxic | > 30 µM | > 30 µM | inactive |  |
| C[C@H](CC[C@@H](O)C(C)(C)O)[C@H]1CC[C@@]2(C)C3=C(C[C@H](O)[C@]12C)[C@@]1(C)C[C@@H](O)[C@H](OC(=O)C[C@@](C)(O)CC(=O)O)C(C)(C)[C@@H]1CC3 | > 30 µM | > 30 µM |  | > 30 µM | > 30 µM | inactive |  |
| COc1cccc2c1C(=O)c1c(O)c3c(c(O)c1C2=O)C[C@@](O)(C(=O)CO)C[C@@H]3O[C@H]1C[C@H](N)[C@H](O)[C@H](C)O1 [DOXORUBICIN] | 0.01 µM | 0.01 µM |  | 0.02 µM | 0.13 µM |  |  |
| COC(=O)CNC(=O)CC(C)(O)CC(=O)O[C@H]1[C@H](O)C[C@]2(C)C3=C(CC[C@H]2C1(C)C)[C@]1(C)CC[C@H]([C@H](C)CC[C@@H](O)C(C)(C)O)[C@@]1(C)[C@@H](O)C3 (some centres not stated) | 8.6 µM | > 30 µM | Toxic | > 30 µM | > 30 µM | inactive |  |
| COC(=O)CNC(=O)CC(C)(O)CC(=O)O[C@H]1[C@H](O)C[C@]2(C)C3=C(CC[C@H]2C1(C)C)[C@]1(C)CC[C@H]([C@H](CO)CC[C@@H](O)C(C)(C)O)[C@@]1(C)[C@@H](O)C3 (some centres not stated) | 9.06 µM | > 30 µM |  | > 30 µM | > 30 µM | inactive |  |
| CC(C)(O)[C@H](O)CC[C@@H](CO)[C@H]1CC[C@@]2(C)C3=C(C[C@H](O)[C@]12C)[C@@]1(C)C[C@@H](O)[C@H](O)C(C)(C)[C@@H]1CC3=O | 4.77 µM | 7.36 µM | Non-toxic | 3.99 µM | 8.5 µM |  | 49.9 µM |
| COC(=O)CNC(=O)CC(C)(O)CC(=O)O[C@@H]1C[C@]2(C)C3=C(CC[C@H]2C(C)(C)[C@H]1O)[C@]1(C)CC[C@H]([C@H](CO)CC[C@@H](O)C(C)(C)O)[C@@]1(C)[C@@H](O)C3 (some centres not stated) | 5.73 µM | > 30 µM | Toxic | > 30 µM | > 30 µM | inactive |  |
| CC(C)(O)[C@H](O)CC[C@@H](CO)[C@H]1CC[C@]2(C)[C@]1(C)[C@@H](O)C=C1[C@]23O[C@H]3C[C@H]2C(C)(C)[C@@H](O)[C@H](O)C[C@]12C | 8.26 µM | 7.08 µM | Non-toxic | 6.59 µM | 8.53 µM | inactive |  |
| C[C@H](CC[C@@H](O)C(C)(C)O)[C@H]1CC[C@@]2(C)C3=C(C[C@H](O)[C@]12C)[C@@]1(C)C[C@@H](OC(=O)CC(C)(O)CC(=O)O)[C@H](O)C(C)(C)[C@@H]1CC3 (some centres not stated) | 16.6 µM | 22.2 µM | Non-toxic | 27.2 µM | 28.5 µM |  | 93.1 µM |
| CC(C)(O)[C@H](O)CC[C@@H](CO)[C@H]1CC[C@@]2(C)C3=C(C[C@H](O)[C@]12C)[C@@]1(C)C[C@@H](O)[C@H](O)C(C)(C)[C@@H]1CC3 | 2.29 µM | 2.82 µM | Toxic | 2.37 µM | 3.06 µM | inactive |  |
| COC(=O)CNC(=O)CC(C)(O)CC(=O)O[C@@H]1C[C@]2(C)C3=C(CC[C@H]2C(C)(C)[C@H]1O)[C@]1(C)CC[C@H]([C@H](C)CC[C@@H](O)C(C)(C)O)[C@@]1(C)[C@@H](O)C3 (some centres not stated) | 9.16 µM | > 30 µM | Toxic | > 30 µM | > 30 µM | inactive |  |
| C[C@H](CC[C@@H](O)C(C)(C)O)[C@H]1CC[C@@]2(C)C3=C(C[C@H](O)[C@]12C)[C@@]1(C)C[C@@H](O)[C@H](O)C(C)(C)[C@@H]1CC3 | 5.17 µM | 8.53 µM | Toxic | 7.85 µM | 8.22 µM | inactive |  |
| CC(C)(O)[C@H](O)CC[C@@H](CO)[C@H]1CC[C@@]2(C)C3=C(C[C@H](O)[C@]12C)[C@@]1(C)C[C@@H](OC(=O)C[C@@](C)(O)CC(=O)O)[C@H](O)C(C)(C)[C@@H]1CC3 | 25.2 µM | 16.2 µM | Non-toxic | 25.5 µM | 28 µM | inactive |  |
| CC(C)(O)[C@H](O)CC[C@@H](CO)[C@H]1CC[C@@]2(C)C3=C(CC(=O)[C@]12C)[C@@]1(C)C[C@@H](O)[C@H](O)C(C)(C)[C@@H]1CC3 | > 30 µM | 7.98 µM | Toxic | > 30 µM | > 30 µM | inactive |  |
| C[C@H](CC[C@@H](O)C(C)(C)O)[C@H]1CC[C@@]2(C)C3=C(CC(=O)[C@]12C)[C@@]1(C)C[C@@H](O)[C@H](O)C(C)(C)[C@@H]1CC3 | > 30 µM | 9.86 µM | Non-toxic | > 30 µM | > 30 µM | inactive |  |
